MCC, EC50 and CC50 data for twelve molecules are collected here from ChEMBL document CHEMBL1124709, “Synthesis and antiviral activity of 3'-heterocyclic substituted 3'-deoxythymidines” (1990).

Common to all, as to type: functional
In test [1] the test system is C3H/3T3. Nature of the test: Minimum cytotoxic concentration required to inhibit MSV-induced transformation of C3H/3T3 cells. The note with it: Mus musculus. An outline of the steps: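 Murine embryo fibroblast C3H/3T3 cells examined under the microscope. The value is the minimum concentration at which an alteration of normal cell morphology was seen.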
Test [2] deals with C3H/3T3. Nature of the test: Inhibitory effect on MSV-induced transformation of C3H/3T3 cells. The note with it: Mus musculus, read-out: ED50 (the source's name). An outline of the steps: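 Murine embryo fibroblast C3H/3T3 cells infected with Moloney murine sarcoma virus; the read-out is inhibition of virus-induced cell transformation.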
Test [3] concerns MT4. Nature of the test: Effective dose of compound required to achieve 50% protection of MT-4 cells against the cytopathic effect of HIV. As to conditions: Homo sapiens, read-out: ED50 (the source's name). An outline of the steps: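 HIV-1 strain HTLV-III_B in human MT-4 cells; the read-out is inhibition of virus-induced cytopathic effect. ED50 is the dose giving 50% protection of the cells.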
(Cytopathic effects are the visible damage that an infection or toxin causes in cultured cells.)

The subject of test [4] is MT4. Nature of the test: Cytotoxic dose required to reduce the viability of normal uninfected MT-4 cells by 50%. As to conditions: Homo sapiens, read-out: CD50 (the source's name).

Structures are written as SMILES.

As for `Cc1cn([C@@H]2O[C@H](CO)[C@H](n3cncn3)C2O)c(=O)[nH]c1=O` (stereo partly drawn), the MCC with C3H/3T3 [1] was over 100 µM. Also, the EC50 is over 100 µM in the test on C3H/3T3 [2] and over 500 µM in the test on MT4 [3]. Moreover, the CC50 with MT4 [4] is over 500 µM.

The molecule `Cc1cn([C@@H]2O[C@H](CO)[C@H](n3cccn3)C2O)c(=O)[nH]c1=O` (stereo partly drawn) returned an MCC with C3H/3T3 [1] of over 100 µM. Further, the EC50 in the test with C3H/3T3 [2] and in the test on MT4 [3] was over 100 µM in each case. The CC50 with MT4 [4] was over 100 µM.

In the test on C3H/3T3 [1], `Cc1cn([C@H]2C[C@@H](NC=O)[C@@H](CO)O2)c(=O)[nH]c1=O` yielded an MCC of over 100 µM. Besides, the EC50 in the test with C3H/3T3 [2] and in the test on MT4 [3] was over 100 µM throughout. Also, in the test on MT4 [4], the CC50 was determined as 66 µM.

For the molecule `Cc1cn([C@@H]2O[C@H](CO)[C@H](n3ccnc3)C2O)c(=O)[nH]c1=O` (stereo partly drawn), in the test on C3H/3T3 [1], the MCC was over 100 µM. Besides, the EC50 was over 100 µM with C3H/3T3 [2] and over 500 µM in the test on MT4 [3]. Further, in the test on MT4 [4], the CC50 was over 500 µM.

Turning to `Cc1cn([C@H]2C[C@@H](n3cncn3)[C@@H](CO)O2)c(=O)[nH]c1=O`, in the test on C3H/3T3 [1], the MCC was over 100 µM. The EC50 in the test on C3H/3T3 [2] was over 100 µM; in the test with MT4 [3], over 500 µM. The CC50 in the test on MT4 [4] was over 500 µM.

For `Cc1cn([C@H]2C[C@@H](n3cccc3)[C@@H](CO)O2)c(=O)[nH]c1=O`, the MCC in the test with C3H/3T3 [1] is over 100 µM. Also, the EC50 in the test on C3H/3T3 [2] is 91 µM; with MT4 [3], 201 µM. In addition, in the test with MT4 [4], the CC50 is over 500 µM.

Molecule `Cc1cn([C@H]2C[C@@H](n3ccnn3)[C@@H](CO)O2)c(=O)[nH]c1=O` returned an MCC in the test with C3H/3T3 [1] of over 100 µM. The EC50 in the test on C3H/3T3 [2] was over 100 µM; with MT4 [3], over 500 µM. Besides, the CC50 in the test with MT4 [4] is over 500 µM.

As to `Cc1cn([C@@H]2O[C@H](CO)C[C@H]2n2cncn2)c(=O)[nH]c1=O`, in the test with C3H/3T3 [1], the MCC was over 100 µM. Besides, the EC50 in the test with C3H/3T3 [2] is over 100 µM; in the test on MT4 [3] it was over 500 µM. In addition, the CC50 in the test with MT4 [4] is over 500 µM.

`Cc1cn([C@H]2C[C@@H](n3cnnc3)[C@@H](CO)O2)c(=O)[nH]c1=O` showed an MCC in the test with C3H/3T3 [1] of over 100 µM. The figures for the EC50 with C3H/3T3 [2] and in the test with MT4 [3] were over 100 µM and over 5 µM, respectively. Moreover, in the test with MT4 [4], the CC50 was determined as 4.8 µM.

Take `Cc1cn([C@H]2C[C@@H](n3ccnc3)[C@@H](CO)O2)c(=O)[nH]c1=O`: the MCC in the test on C3H/3T3 [1] is over 100 µM. Further, the EC50 in the test on C3H/3T3 [2] was over 100 µM; in the test on MT4 [3] it was over 500 µM. Besides, the CC50 in the test on MT4 [4] is over 500 µM.

Take `Cc1cn([C@H]2C[C@@H](n3cccn3)[C@@H](CO)O2)c(=O)[nH]c1=O`: the MCC in the test with C3H/3T3 [1] was over 100 µM. Also, the EC50 was over 100 µM in the test on C3H/3T3 [2] and over 500 µM in the test on MT4 [3]. For the same molecule, the CC50 in the test with MT4 [4] is over 500 µM.

In turn, `Cc1cn([C@@H]2O[C@H](CO)[C@@H](O)C2n2cncn2)c(=O)[nH]c1=O` (stereo partly drawn) had an MCC in the test on C3H/3T3 [1] of over 100 µM. Further, the EC50 in the test with C3H/3T3 [2] is over 100 µM; in the test on MT4 [3], over 500 µM. Besides, the CC50 with MT4 [4] was over 500 µM.
